In publication PMC10500653 (ACS Omega, 2023):
Read-outs that look alike come from different tables or passages of the source. Each block holds one compound with its values, some of them ahead of it.

Experiments:
[1] = test system: HuCCA-1 cholangiocarcinoma cell line; assay: Cytotoxicity assay; assay type: cell-based; conditions: Homo sapiens, HuCC-A1, 48 h, read-out: Cytotoxic activity IC50, HuCCA-1
Outline: (§1)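 Cells were pre-plated in medium, then an equal volume of medium holding serial dilutions of the test compound was added to reach the final concentrations. Controls were DMSO (negative) and etoposide and/or doxorubicin (positive). Plates were incubated a further 48 h and surviving cells were counted by MTT. IC50 is the concentration giving 50% growth inhibition relative to the DMSO control.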

[2] = test system: HepG2 hepatocellular carcinoma cell line; assay: Cytotoxicity assay; assay type: cell-based, human; conditions: for IC50: Homo sapiens, HepG2, 48 h; for Cytotoxic activity IC50, HepG2: 48 h, MTT
Outline: as §1

[3] = test system: A549 lung carcinoma cell line; assay: Cytotoxicity assay; assay type: cell-based, human; conditions: for IC50: Homo sapiens, A549, 48 h
Outline: as §1

[4] = test system: MOLT-3 lymphoblastic leukemia cell line; assay: Cytotoxicity assay; assay type: cell-based; conditions: Homo sapiens, MOLT-3, 48 h, read-out: Cytotoxic activity IC50, MOLT-3
Outline: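 MOLT-3 cells received an equal volume of additional medium with serial dilutions of the test compound to reach the final concentrations. DMSO served as the negative control and etoposide and/or doxorubicin as the positive control. After a further 48 h incubation, surviving cells were counted by XTT. IC50 is the concentration inhibiting growth by 50% versus the DMSO control.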

[5] = test system: T47D hormone-dependent breast cancer; assay: Cytotoxicity assay; assay type: cell-based; conditions: Homo sapiens, 48 h, read-out: Cytotoxic activity IC50, T47D
Outline: as §1

[6] = test system: MDA-MB-231 hormone-independent breast cancer; assay: Cytotoxicity assay; assay type: cell-based; conditions: Homo sapiens, MDA-MB-231, 48 h, read-out: Cytotoxic activity IC50, MDA-MB-231
Outline: as §1

Cytotoxicity assay = assay type: cell-based; conditions: human, MRC-5 normal embryonic lung cells
Outline: as §1

FGFR1 tyrosine kinase = FGFR1 tyrosine kinase (Homo sapiens, UniProt P11362); assay: ADP-Glo kinase assay, FGFR1; assay type: biochemical; conditions: for inhibition at 1 µM: read-out: % inhibition of FGFR1
Chain of FGFR1 tyrosine kinase (P11362 22-822): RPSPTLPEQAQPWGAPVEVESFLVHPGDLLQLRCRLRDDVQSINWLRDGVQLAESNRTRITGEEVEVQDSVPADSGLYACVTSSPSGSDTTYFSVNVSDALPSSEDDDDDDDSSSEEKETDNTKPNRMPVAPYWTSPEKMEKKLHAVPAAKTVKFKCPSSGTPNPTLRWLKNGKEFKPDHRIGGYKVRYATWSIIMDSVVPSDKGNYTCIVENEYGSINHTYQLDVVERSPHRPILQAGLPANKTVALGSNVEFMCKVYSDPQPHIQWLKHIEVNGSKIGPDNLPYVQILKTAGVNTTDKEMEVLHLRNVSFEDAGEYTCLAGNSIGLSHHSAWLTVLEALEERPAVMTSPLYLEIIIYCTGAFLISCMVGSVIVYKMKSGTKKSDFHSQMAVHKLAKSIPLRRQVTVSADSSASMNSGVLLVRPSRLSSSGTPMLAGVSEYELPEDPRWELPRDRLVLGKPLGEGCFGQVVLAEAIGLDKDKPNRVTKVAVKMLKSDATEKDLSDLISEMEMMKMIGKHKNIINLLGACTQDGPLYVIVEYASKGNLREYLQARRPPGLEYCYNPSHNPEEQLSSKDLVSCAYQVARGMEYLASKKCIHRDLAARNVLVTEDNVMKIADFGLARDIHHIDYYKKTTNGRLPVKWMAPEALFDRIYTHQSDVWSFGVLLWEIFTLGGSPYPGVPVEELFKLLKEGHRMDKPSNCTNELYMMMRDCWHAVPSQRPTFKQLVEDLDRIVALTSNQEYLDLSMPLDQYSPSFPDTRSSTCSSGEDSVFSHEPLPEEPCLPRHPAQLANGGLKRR

[7] = read-out: Cytotoxic activity IC50, HepG2
[8] = read-out: Cytotoxic activity IC50, A549
[9] = read-out: Cytotoxic activity, HepG2 (class NC)

IC50 (FGFR1 tyrosine kinase): 0.00091 ± 8e-05 µM | inhibition at 1 µM (FGFR1 tyrosine kinase): > 70%
SMILES: COc1cccc(/C=C/C(=O)c2cccc(NC3=C(Cl)C(=O)c4ccccc4C3=O)c2)c1OC [Compound 1, (E)-2-Chloro-3-((3-(3-(2,3-dimethoxyphenyl)acryloyl)phenyl)amino)naphthalene-1,4-dione]
IC50 [1]: 1.16 ± 0.4 µM | IC50 [2, 7]: 5.13 ± 0.15 µM | IC50 [3, 8]: 6.12 ± 1.56 µM | IC50 [4]: 1.24 ± 0.03 µM | IC50 [5]: 1.81 ± 0.04 µM | IC50 [6]: 1.08 ± 0.12 µM | IC50 at 48 h (Cytotoxicity assay): 4.96 ± 0.14 µM

IC50 (FGFR1 tyrosine kinase): 0.0015 ± 0.00028 µM | inhibition at 1 µM (FGFR1 tyrosine kinase): > 70%
SMILES: COc1ccc(/C=C/C(=O)c2cccc(NC3=C(Cl)C(=O)c4ccccc4C3=O)c2)c(OC)c1OC [Compound 2, (E)-2-Chloro-3-((3-(3-(2,3,4-trimethoxyphenyl)acryloyl)phenyl)amino)naphthalene-1,4-dione]
IC50 [1]: 8.87 ± 1.03 µM | IC50 [2, 7]: 16.3 ± 0.44 µM | IC50 [3, 8]: 33.5 ± 0.17 µM | IC50 [4]: 1.81 ± 0.05 µM | IC50 [5]: 2.32 ± 0.08 µM | IC50 [6]: 1.79 ± 0.12 µM | IC50 at 48 h (Cytotoxicity assay): 2.6 ± 0.04 µM

SMILES: COc1cc(/C=C/C(=O)c2cccc(NC3=C(Cl)C(=O)c4ccccc4C3=O)c2)cc(OC)c1OC [Compound 3, (E)-2-Chloro-3-((3-(3-(3,4,5-trimethoxyphenyl)acryloyl)phenyl)amino)naphthalene-1,4-dione]
IC50 [1]: 4.72 ± 0.48 µM | IC50 [2, 7]: 16.9 ± 0.74 µM | IC50 [3, 8]: 51.6 ± 10.3 µM | IC50 [4]: 0.99 ± 0.12 µM | IC50 [5]: 1.15 ± 0.08 µM | IC50 [6]: 1.05 ± 0.04 µM | IC50 at 48 h (Cytotoxicity assay): 2.52 ± 0.26 µM

IC50 (FGFR1 tyrosine kinase): 0.00096 ± 5e-05 µM | inhibition at 1 µM (FGFR1 tyrosine kinase): > 70%
SMILES: COc1cc(/C=C/C(=O)c2cccc(NC3=C(Cl)C(=O)c4ccccc4C3=O)c2)cc(OC)c1O [Compound 4, (E)-2-Chloro-3-((3-(3-(4-hydroxy-3,5-dimethoxyphenyl)acryloyl)phenyl)amino)naphthalene-1,4-dione]
IC50 [1]: 7.06 ± 1.36 µM | IC50 [2, 7]: 12.8 ± 0.42 µM | IC50 [3, 8]: 25 ± 4.22 µM | IC50 [4]: 1.1 ± 0.14 µM | IC50 [5]: 2.12 ± 0.11 µM | IC50 [6]: 1.43 ± 0.11 µM | IC50 at 48 h (Cytotoxicity assay): 2.9 ± 0.48 µM

IC50 (FGFR1 tyrosine kinase): 0.00033 ± 1e-05 µM | inhibition at 1 µM (FGFR1 tyrosine kinase): > 70%
SMILES: O=C(/C=C/c1ccc(O)cc1)c1cccc(NC2=C(Cl)C(=O)c3ccccc3C2=O)c1 [Compound 5, (E)-2-Chloro-3-((3-(3-(4-hydroxyphenyl)acryloyl)phenyl)amino)naphthalene-1,4-dione]
IC50 [1]: 5.65 ± 0.08 µM | IC50 [2, 7]: 13.07 ± 0.12 µM | IC50 [3, 8]: 31.9 ± 3.71 µM | IC50 [4]: 2.19 ± 0.26 µM | IC50 [5]: 5.75 µM | IC50 [6]: 3.33 ± 0.08 µM | IC50 at 48 h (Cytotoxicity assay): 11 ± 0.99 µM

SMILES: COc1cccc(/C=C/C(=O)c2ccc(NC3=C(Cl)C(=O)c4ccccc4C3=O)cc2)c1 [Compound 6, (E)-2-Chloro-3-((4-(3-(3-methoxyphenyl)acryloyl)phenyl)amino)naphthalene-1,4-dione]
IC50 [1]: 11.1 ± 0.37 µM | IC50 [2, 7]: 6.88 ± 2.72 µM | IC50 [3, 8]: 13.5 ± 1.49 µM | IC50 [4]: 1.78 ± 0.06 µM | IC50 [5]: 2.1 ± 0.12 µM | IC50 [6]: 1.31 ± 0.03 µM | IC50 at 48 h (Cytotoxicity assay): 2.69 ± 0.15 µM

IC50 (FGFR1 tyrosine kinase): 0.00085 ± 8e-05 µM | inhibition at 1 µM (FGFR1 tyrosine kinase): > 70%
SMILES: COc1ccc(/C=C/C(=O)c2ccc(NC3=C(Cl)C(=O)c4ccccc4C3=O)cc2)cc1OC [Compound 7, (E)-2-Chloro-3-((4-(3-(3,4-dimethoxyphenyl)acryloyl)phenyl)amino)naphthalene-1,4-dione]
IC50 [1]: 7.32 ± 0.37 µM | Cytotoxic activity IC50, HepG2 [2]: inactive | IC50 [2, 9]: > 50 µg/mL | IC50 [3, 8]: 62.06 ± 0.14 µM | IC50 [4]: 1.27 ± 0.12 µM | IC50 [5]: 1.86 ± 0.06 µM | IC50 [6]: 1.16 ± 0.03 µM | IC50 at 48 h (Cytotoxicity assay): 2.93 ± 0.16 µM

IC50 (FGFR1 tyrosine kinase): 0.00169 ± 0.00071 µM
SMILES: COc1cc(/C=C/C(=O)c2ccc(NC3=C(Cl)C(=O)c4ccccc4C3=O)cc2)cc(OC)c1OC [Compound 8, (E)-2-Chloro-3-((4-(3-(3,4,5-trimethoxyphenyl)acryloyl)phenyl)amino)naphthalene-1,4-dione]
IC50 [1]: 4.72 ± 0.33 µM | IC50 [2, 7]: 10.87 ± 0.01 µM | IC50 [3, 8]: 25.8 ± 3.55 µM | IC50 [4]: 0.81 ± 0.02 µM | IC50 [5]: 1.61 ± 0.07 µM | IC50 [6]: 1.09 ± 0.02 µM | IC50 at 48 h (Cytotoxicity assay): 2.92 ± 0.36 µM

IC50 (FGFR1 tyrosine kinase): 0.0005 ± 4e-05 µM
SMILES: COc1ccc(/C=C/C(=O)c2ccc(NC3=C(Cl)C(=O)c4ccccc4C3=O)cc2)cc1O [Compound 9, (E)-2-Chloro-3-((4-(3-(3-hydroxy-4-methoxyphenyl)acryloyl)phenyl)amino)naphthalene-1,4-dione]
IC50 [1]: 6.85 ± 1.2 µM | Cytotoxic activity IC50, HepG2 [2]: inactive | IC50 [2, 9]: > 50 µg/mL | Cytotoxic activity IC50, A549 ([3]; A549, 48 h, MTT): inactive | IC50 ([3]; read-out: Cytotoxic activity, A549 (class NC)): > 50 µg/mL | IC50 [4]: 0.83 ± 0.01 µM | IC50 [5]: 24.1 ± 1.61 µM | IC50 [6]: 6.81 ± 0.52 µM | IC50 at 48 h (Cytotoxicity assay): 14.94 ± 0.09 µM

IC50 (FGFR1 tyrosine kinase): 0.00313 ± 0.00067 µM | inhibition at 1 µM (FGFR1 tyrosine kinase): > 70%
SMILES: O=C(/C=C/c1ccc(O)cc1)c1ccc(NC2=C(Cl)C(=O)c3ccccc3C2=O)cc1 [Compound 10, (E)-2-Chloro-3-((4-(3-(4-hydroxyphenyl)acryloyl)phenyl)amino)naphthalene-1,4-dione]
IC50 [1]: 7.7 ± 2.85 µM | IC50 [2, 7]: 57.5 ± 1.28 µM | IC50 [3, 8]: 44.1 ± 4.06 µM | IC50 [4]: 2.35 ± 0.39 µM | IC50 [5]: 3.21 ± 0.06 µM | IC50 [6]: 1.37 ± 0.07 µM | IC50 at 48 h (Cytotoxicity assay): 8.31 ± 3.3 µM

SMILES: COc1cccc2c1C(=O)c1c(O)c3c(c(O)c1C2=O)C[C@@](O)(C(=O)CO)C[C@@H]3O[C@H]1C[C@H](N)[C@H](O)[C@H](C)O1 [doxorubicin, reference compound]
IC50 [1]: 0.42 ± 0.02 µM | IC50 [2, 7]: 0.57 ± 0.05 µM | IC50 [3, 8]: 0.37 ± 0.02 µM | IC50 [5]: 0.84 ± 0.01 µM | IC50 [6]: 1.84 ± 0.13 µM | IC50 at 48 h (Cytotoxicity assay): 2.79 ± 0.11 µM

SMILES: COc1cc([C@@H]2c3cc4c(cc3[C@@H](O[C@@H]3O[C@@H]5CO[C@@H](C)O[C@H]5[C@H](O)[C@H]3O)[C@H]3COC(=O)[C@H]23)OCO4)cc(OC)c1O [etoposide, reference compound]
IC50 [2, 7]: 33.98 ± 0.01 µM | IC50 [4]: 0.041 ± 0.003 µM
